Like-named read-outs stand apart in the source and are kept apart here.
Key:
P2Y1R = details: read-out: EC50 at P2Y1R; cited from earlier work
[1] = target: calf intestine alkaline phosphatase (Bos taurus, UniProt P19111); assay: Hydrolysis by alkaline phosphatase; details: for degradation by alkaline phosphatase after 3 h: 0.2 mg analogue/77.5 μL, 12.5 units of AP, 37 °C; for resistance to hydrolysis by alkaline phosphatase: over 30 min at 37 °C
[2] = Stability in human blood serum at 37 °C; type: in vitro ADME
rabbit IOP [3] = details: topically applied to New Zealand white rabbits; cited from earlier work
[4] = cited from earlier work
[5] = pKa and ionization of the terminal phosphate/phosphonate; type: physicochemical; details: pH 7.4, terminal phosphate/phosphonate
rabbit IOP [6] = assay: IOP measurements in normotensive rabbits; type: in vivo, New Zealand white rabbits
Outline: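 Male New Zealand white rabbits (2.5 ± 0.5 kg) on a 12 h/12 h light/dark cycle. Test compound was applied unilaterally to the cornea at 100 μM in 10 μL, with 0.9% saline vehicle in the contralateral eye. Design was blinded, with two baseline readings by rebound tonometer and follow-up to 8 h. Dose–response used 1 nM–100 μM, taking the maximal response per dose. […] Mean-time effect was the time from 50% maximal IOP decrease to 50% recovery. Mean ± SEM of 8–10 experiments.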

[7] = pH 1.4, 37 °C; cited from earlier work
[8] = Chemical stability at pH 1.4 and 37 °C, monitored by HPLC; type: physicochemical; details: for t1/2 of hydrolysis at pH 1.4: pH 1.4, 37 °C, KCl/HCl buffer
turkey P2Y1 receptor = turkey P2Y1 receptor (Meleagris gallopavo, UniProt P49652); type: cell-based
NTPDase2 = target: T1, NTPDase2 (Homo sapiens, UniProt Q9Y5L3); assay: NTPDase2 hydrolysis assay; type: in vitro ADME; details: 100 μM substrate; vs 100 μM ATP set at 100%
T1 sequence (Q9Y5L3 1-495): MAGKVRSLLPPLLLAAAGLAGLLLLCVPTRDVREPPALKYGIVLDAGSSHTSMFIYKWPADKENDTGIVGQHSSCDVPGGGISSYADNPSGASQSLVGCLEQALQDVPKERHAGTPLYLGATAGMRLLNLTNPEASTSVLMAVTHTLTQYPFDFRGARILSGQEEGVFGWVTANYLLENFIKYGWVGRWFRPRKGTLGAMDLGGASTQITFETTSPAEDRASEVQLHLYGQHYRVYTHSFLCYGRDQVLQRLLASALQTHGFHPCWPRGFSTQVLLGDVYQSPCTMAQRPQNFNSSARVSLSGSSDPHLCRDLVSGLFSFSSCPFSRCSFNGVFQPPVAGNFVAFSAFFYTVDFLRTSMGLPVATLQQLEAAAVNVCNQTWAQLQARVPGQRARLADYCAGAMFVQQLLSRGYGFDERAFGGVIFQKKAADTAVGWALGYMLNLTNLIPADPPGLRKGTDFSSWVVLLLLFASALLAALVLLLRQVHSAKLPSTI
Outline: (§1)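 Enzymes were transiently expressed in COS-7 cells. Crude protein extracts were made by sonication, 300g clearing at 4 °C and storage at −80 °C, with protein measured by Bradford. Extract was preincubated 3 min at 37 °C in Tris-Ringer buffer, pH 7.4. […] Activity of untransfected-cell extract was subtracted.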

NTPDase1 = target: T2, NTPDase1 (Homo sapiens, UniProt P49961); assay: NTPDase1 hydrolysis assay; type: in vitro ADME; details: 100 μM substrate; vs 100 μM ATP set at 100%
T2 sequence (P49961 1-510): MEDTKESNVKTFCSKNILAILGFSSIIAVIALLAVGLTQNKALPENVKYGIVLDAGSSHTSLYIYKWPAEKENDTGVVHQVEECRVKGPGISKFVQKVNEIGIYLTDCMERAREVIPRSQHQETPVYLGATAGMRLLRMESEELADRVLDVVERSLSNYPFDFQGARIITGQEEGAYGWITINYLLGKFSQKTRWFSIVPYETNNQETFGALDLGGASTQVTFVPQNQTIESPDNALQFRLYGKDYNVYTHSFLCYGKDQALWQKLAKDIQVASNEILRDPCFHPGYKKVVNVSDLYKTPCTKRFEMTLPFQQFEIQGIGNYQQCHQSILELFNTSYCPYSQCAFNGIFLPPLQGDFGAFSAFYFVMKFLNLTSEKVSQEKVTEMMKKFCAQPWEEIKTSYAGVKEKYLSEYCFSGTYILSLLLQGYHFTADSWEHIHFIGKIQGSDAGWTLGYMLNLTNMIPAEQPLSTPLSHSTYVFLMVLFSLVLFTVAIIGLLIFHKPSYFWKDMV

human NPP3 = target: T3, human NPP3 (Homo sapiens, UniProt O14638); assay: NPP3 hydrolysis assay; type: in vitro ADME; details: 100 μM substrate; vs 100 μM ATP set at 100%
T3 sequence (O14638 1-875): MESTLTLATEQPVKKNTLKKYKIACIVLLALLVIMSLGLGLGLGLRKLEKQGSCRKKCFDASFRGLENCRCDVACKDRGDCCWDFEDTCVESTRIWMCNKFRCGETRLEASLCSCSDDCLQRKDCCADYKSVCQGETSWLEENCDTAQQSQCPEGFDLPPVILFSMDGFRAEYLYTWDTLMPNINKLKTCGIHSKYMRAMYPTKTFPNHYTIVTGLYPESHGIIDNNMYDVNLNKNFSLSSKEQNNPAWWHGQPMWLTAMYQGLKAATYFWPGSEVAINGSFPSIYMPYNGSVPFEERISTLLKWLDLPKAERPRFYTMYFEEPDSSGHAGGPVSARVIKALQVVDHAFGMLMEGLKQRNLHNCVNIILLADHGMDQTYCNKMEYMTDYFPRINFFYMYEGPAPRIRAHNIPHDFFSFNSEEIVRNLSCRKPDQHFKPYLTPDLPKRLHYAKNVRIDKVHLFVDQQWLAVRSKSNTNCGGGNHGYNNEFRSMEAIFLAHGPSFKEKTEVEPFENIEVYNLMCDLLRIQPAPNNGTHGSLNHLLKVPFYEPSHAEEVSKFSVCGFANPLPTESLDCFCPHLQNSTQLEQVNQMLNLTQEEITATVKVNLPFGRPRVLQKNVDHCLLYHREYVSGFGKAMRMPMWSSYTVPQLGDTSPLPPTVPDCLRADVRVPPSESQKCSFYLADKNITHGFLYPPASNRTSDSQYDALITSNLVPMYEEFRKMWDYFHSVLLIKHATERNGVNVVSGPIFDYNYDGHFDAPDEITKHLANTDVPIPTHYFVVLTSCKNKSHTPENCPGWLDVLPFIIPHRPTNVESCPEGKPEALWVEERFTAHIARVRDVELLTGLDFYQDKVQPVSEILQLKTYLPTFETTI

NTPDase3 = target: T4, NTPDase3 (Homo sapiens, UniProt O75355); assay: NTPDase3 hydrolysis assay; type: in vitro ADME; details: 100 μM substrate; vs 100 μM ATP set at 100%
T4 sequence (O75355 1-529): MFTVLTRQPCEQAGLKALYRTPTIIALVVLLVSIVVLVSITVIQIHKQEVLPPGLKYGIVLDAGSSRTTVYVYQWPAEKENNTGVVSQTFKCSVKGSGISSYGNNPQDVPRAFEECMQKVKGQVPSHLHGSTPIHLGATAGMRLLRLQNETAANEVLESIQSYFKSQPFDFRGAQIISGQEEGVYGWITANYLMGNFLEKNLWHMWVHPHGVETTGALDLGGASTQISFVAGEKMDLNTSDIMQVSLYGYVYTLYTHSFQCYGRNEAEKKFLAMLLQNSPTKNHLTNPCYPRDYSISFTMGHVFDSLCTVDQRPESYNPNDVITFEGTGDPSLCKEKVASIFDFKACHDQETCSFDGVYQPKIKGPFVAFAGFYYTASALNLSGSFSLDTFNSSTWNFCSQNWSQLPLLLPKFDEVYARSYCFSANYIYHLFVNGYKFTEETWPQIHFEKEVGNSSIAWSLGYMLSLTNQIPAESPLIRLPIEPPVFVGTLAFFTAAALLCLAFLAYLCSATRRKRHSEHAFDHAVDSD
Outline: as §1

[9] = human blood serum/RPMI-1640, 37 °C

Chain of calf intestine alkaline phosphatase (P19111 20-533): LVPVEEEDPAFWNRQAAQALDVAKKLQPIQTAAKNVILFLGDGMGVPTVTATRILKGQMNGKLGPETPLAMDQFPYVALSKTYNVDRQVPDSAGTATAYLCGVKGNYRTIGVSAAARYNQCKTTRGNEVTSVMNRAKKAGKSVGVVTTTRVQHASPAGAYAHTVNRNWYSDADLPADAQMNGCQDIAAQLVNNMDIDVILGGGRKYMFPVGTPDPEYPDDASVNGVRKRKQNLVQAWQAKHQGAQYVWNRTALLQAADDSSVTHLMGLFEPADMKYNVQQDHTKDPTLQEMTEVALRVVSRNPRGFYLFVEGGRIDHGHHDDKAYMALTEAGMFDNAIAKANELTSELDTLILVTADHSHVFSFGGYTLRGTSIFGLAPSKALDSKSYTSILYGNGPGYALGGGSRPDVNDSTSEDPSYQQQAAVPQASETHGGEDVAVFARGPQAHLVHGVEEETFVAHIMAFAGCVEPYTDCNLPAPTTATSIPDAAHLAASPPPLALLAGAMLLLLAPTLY
Chain of turkey P2Y1 receptor (P49652 whole entry): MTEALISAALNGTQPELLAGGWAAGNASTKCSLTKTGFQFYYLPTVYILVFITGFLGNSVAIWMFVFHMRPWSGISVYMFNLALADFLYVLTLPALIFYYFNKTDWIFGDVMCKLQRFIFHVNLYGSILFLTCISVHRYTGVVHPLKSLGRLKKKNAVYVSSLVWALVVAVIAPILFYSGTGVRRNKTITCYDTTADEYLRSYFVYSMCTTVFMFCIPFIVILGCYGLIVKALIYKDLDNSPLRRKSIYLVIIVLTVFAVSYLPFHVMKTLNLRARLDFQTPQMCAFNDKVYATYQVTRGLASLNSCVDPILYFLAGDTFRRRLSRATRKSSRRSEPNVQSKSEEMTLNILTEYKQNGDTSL

## 2-MeS-α-borano-ATP (A-isomer) [analogue 4A]
P2Y1R
  EC50: 2.6 nM

## Nc1ncnc2c1ncn2[C@@H]1O[C@H](COP(=O)(O)OP(=O)(O)O)[C@@H](O)[C@H]1O [ADP]
[1]
  degradation by alkaline phosphatase after 3 h: completely degraded
[2]; [9]
  half-life in human blood serum: 1.4 h

## Nc1ncnc2c1ncn2[C@@H]1O[C@H](COP(=O)(O)OP(=O)(O)OP(=O)(O)OC[C@@H]2O[C@H](n3cnc4c(N)ncnc43)[C@@H](O)[C@H]2O)[C@@H](O)[C@H]1O [Ap3A, diadenosine triphosphate]
Rabbit IOP [3]
  effect on IOP (increase or reduction): increase IOP

## Nc1ncnc2c1ncn2[C@@H]1O[C@H](COP(=O)(O)OP(=O)(O)OP(=O)(O)OP(=O)(O)O)[C@@H](O)[C@H]1O [Ap4, adenosine tetraphosphate]
Rabbit IOP [3]
  effect on IOP (increase or reduction): reduced

## Nc1ncnc2c1ncn2[C@@H]1O[C@H](COP(=O)(O)OP(=O)(O)OP(=O)(O)OP(=O)(O)OC[C@H]2O[C@@H](n3cnc4c(N)ncnc43)[C@H](O)[C@@H]2O)[C@@H](O)[C@H]1O [Ap4A, diadenosine tetraphosphate]
Rabbit IOP [3]
  effect on IOP (increase or reduction): reduced

## Nc1ncnc2c1ncn2[C@@H]1O[C@H](COP(=O)(O)OP(=O)(O)OP(=O)(O)OP(=O)(O)OP(=O)(O)OC[C@H]2O[C@@H](n3cnc4c(N)ncnc43)[C@H](O)[C@@H]2O)[C@@H](O)[C@H]1O [Ap5A, diadenosine pentaphosphate]
Rabbit IOP [3]
  effect on IOP (increase or reduction): increase IOP

## CSc1nc(N)c2ncn([C@@H]3O[C@H](COP(=O)(O)OP(=O)(O)CP(=O)(O)O)[C@@H](O)[C@H]3O)c2n1 [analogue 1, 2-MeS-β,γ-CH2-ATP]
[4]
  t1/2 in human blood serum: 12.1 h
[5]
  fraction ionized at physiological pH: 9%
P2Y1R
  EC50: 80 nM
Rabbit IOP [6]; 100 μM, 10 μL
  duration of the reduction in IOP (mean-time effect): 3.5 h

## BP(=O)(OC[C@H]1O[C@@H](n2cnc3c(N)nc(SC)nc32)[C@H](O)[C@@H]1O)OP(=O)(O)CP(=O)(O)O (stereo partly drawn) [analogue 3, 2-MeS-α-B,β,γ-CH2-ATP]
[7]
  t1/2 of hydrolysis at pH 1.4: 14.5 h

## BP(=O)(OC[C@H]1O[C@@H](n2cnc3c(N)nc(SC)nc32)[C@H](O)[C@@H]1O)OP(=O)(O)CP(=O)(O)O (some centres unmarked) [analogue 3B]
P2Y1R
  EC50: 17200 nM

## CSc1nc(N)c2ncn([C@@H]3O[C@H](COP(=O)(O)OP(=O)(O)O)[C@@H](O)[C@H]3O)c2n1 [analogue 7, 2-MeS-ADP]
[1]
  degradation by alkaline phosphatase after 3 h: 87%
[2]; human, human blood serum diluted with RPMI-1640 medium
  half-life at 0.248 mM: 23.5 h

## CSc1nc(N)c2ncn([C@@H]3O[C@H](COP(=O)(O)OP(=O)(O)C(Cl)(Cl)P(=O)(O)O)[C@@H](O)[C@H]3O)c2n1 [analogue 9, β,γ-CCl2-2-MeS-ATP]
[2]; [9]
  degradation in human blood serum over 24 h: 15%
Rabbit IOP [6]; 100 μM, 10 μL
  duration of the reduction in IOP (mean-time effect): 4.5 h
[8]
  t1/2 of hydrolysis at pH 1.4: 65 h

## BP(=O)(OCC1OC(n2cnc3c(N)nc(SC)nc32)C(O)C1O)OP(=O)(O)C(F)(F)P(=O)(O)O (stereo not drawn) [analogue 10, α-borano-β,γ-CF2-2-MeS-ATP]
[1]
  resistance to hydrolysis by alkaline phosphatase: completely resistant

## BP(=O)(OC[C@H]1O[C@@H](n2cnc3c(N)nc(SC)nc32)[C@H](O)[C@@H]1O)OP(=O)(O)C(F)(F)P(=O)(O)O (stereo partly drawn) [analogue 10B, 2-MeS-adenosine-5′-O-(α-boranotriphosphate)-β,γ-CF2]
Turkey P2Y1 receptor; replacement of nonbridging oxygen with BH3
  fold reduction in P2Y1R activity vs analogue 8: 3 fold
[8]
  t1/2 of hydrolysis at pH 1.4: ~8 h

## BP(=O)(OCC1OC(n2cnc3c(N)nc(SC)nc32)C(O)C1O)OP(=O)(O)C(Cl)(Cl)P(=O)(O)O (stereo not drawn) [analogue 12, α-borano-β,γ-CCl2-2-MeS-ATP]
[1]
  resistance to hydrolysis by alkaline phosphatase: completely resistant

## BP(=O)(OC[C@H]1O[C@@H](n2cnc3c(N)nc(SC)nc32)[C@H](O)[C@@H]1O)OP(=O)(O)C(Cl)(Cl)P(=O)(O)O (stereo partly drawn) [analogue 12B, 2-MeS-adenosine-5′-O-(α-boranotriphosphate)-β,γ-CCl2]
NTPDase2
  relative hydrolysis by NTPDase2: completely resistant
Turkey P2Y1 receptor; B isomer vs A isomer
  fold less potent at P2Y1R than the A isomer 12A: 2 fold
NTPDase1
  relative hydrolysis by NTPDase1: completely resistant
Human NPP3
  relative hydrolysis by NPP3: completely resistant
NTPDase3
  relative hydrolysis by NTPDase3: completely resistant

## CSc1nc(N)c2ncn([C@@H]3O[C@H](COP(=O)(O)C(F)(F)P(=O)(O)O)[C@@H](O)[C@H]3O)c2n1 [analogue 13, 2-MeS-adenosine-5′-O-diphosphate-α,β-difluoromethylene]
[8]; pH 1.4, after 30 days
  starting material remaining at pH 1.4: 61%

## CSc1nc(N)c2ncn([C@@H]3O[C@H](COP(=O)(O)C(Cl)(Cl)P(=O)(O)O)[C@@H](O)[C@H]3O)c2n1 [analogue 14, 2-MeS-Rα,β-dichloromethylene-ADP]
[2]; [9]
  degradation in human blood serum over 24 h: completely resistant
[8]; pH 1.4, after 6 days
  hydrolysis of the starting material at pH 1.4: 15%

## CC(C)OC(=O)CCC/C=C\C[C@@H]1[C@@H](CC[C@@H](O)CCc2ccccc2)[C@H](O)C[C@@H]1O [latanoprost]
Rabbit IOP [6]; commercial drug, 0.005%, 40 μL
  duration of the reduction in IOP (mean-time effect): 5.5 h

## α-B,β,γ-CH2-ATP [analogue 2]
[7]
  t1/2 of hydrolysis at pH 1.4: 19 h
